This is an account of results in PMC3107129 (Nature chemical biology, 2010).

Data set [1] has as its target TTR in human blood plasma (Homo sapiens, UniProt P02766). The data set can be described thus: covalent modification of TTR in human blood plasma ex vivo. The data set is classed as binding. The note with it: compound 10.8 μM, 37 °C, maximum 50% (2/4 subunits). Summed up:
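Test compound at 10.8 μM final, from DMSO stock, incubated with human plasma (TTR 3.6–5.4 μM) for 24 h at 37 °C with rocking. Plasma pre-cleared on plain sepharose for 1 h at 4 °C. TTR immunocaptured on anti-TTR sepharose for 20 min at 4 °C, then washed with Tris-saline ± 0.05% saponin. Eluted with 100 mM triethylamine, pH 11.5. C18 RP-HPLC, 45-min 0.1% TFA water→acetonitrile gradient; at most 2/4 subunits modifiable.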

The next data set concerns the target recombinant WT-TTR (Homo sapiens, UniProt P02766). Briefly: conjugation of recombinant WT-TTR by RP-HPLC. The data set is classed as binding. The note with it: for conjugation half-life (t50) with WT-TTR: recombinant WT-TTR, C18-RP-HPLC.
The target of data set [2] is T1, K15A-TTR (Homo sapiens, UniProt P02766, K35A). The data set can be described thus: reaction with K15A-TTR homotetramer by RP-HPLC. It counts as binding. The conditions noted are these: compound 7.2 μM, 18 h, 25 °C.
The target in data set [3] is T1, K15A-TTR. The data set can be described thus: non-covalent binding to K15A-TTR. The note with it: out of a maximum of 2 eq.; immunocapture, high-pH dissociation, HPLC.
For data set [4], the target named is T1, K15A-TTR. The data set can be described thus: K15A-TTR fibril formation at pH 4.4 with non-covalent stabilizers. The data set is classed as biochemical. The conditions noted are these: compound 7.2 μM, 72 h.
The subject of data set [5] is IMR-32 human neuroblastoma cells. The conditions noted are these: cited from earlier work.

Turning to `O=C(Sc1ccccc1)c1cccc(/C=C/c2cc(Br)c(O)c(Br)c2)c1` [Compound 1], in data set [1], the “% Modification of TTR subunits in Human Blood Plasma” value (“% Modification of TTR subunits” for short) is recorded as 36% (±0.4%). Also, the “conjugation half-life (t50) with WT-TTR” value on recombinant WT-TTR stood at 143 min.
As to `Cc1cc(/C=C/c2cccc(C(=O)Sc3ccccc3)c2)cc(C)c1O` [Compound 2], the “% Modification of TTR subunits” value in data set [1] is 48% (±1.3%). Also, on recombinant WT-TTR, the “conjugation half-life (t50) with WT-TTR” value fell in the range of 5 to 15 min.
For `Cc1cc(/C=C/c2cccc(C(=O)Oc3ccccc3[N+](=O)[O-])c2)cc(C)c1O` [Compound 3], the “% Modification of TTR subunits” value in data set [1] is reported as 49% (±0.7%). For the same compound, on recombinant WT-TTR, the “conjugation half-life (t50) with WT-TTR” value lay within 5 to 15 min.
Take `Cc1cc(/C=C/c2cccc(C(=O)Oc3ccc(F)cc3)c2)cc(C)c1O` [Compound 4]: on K15A-TTR [2], the “reaction with K15A-TTR” value was “no reaction could be detected”. For the same compound, on K15A-TTR [3], the “equivalents non-covalently bound to K15A-TTR homotetramer” value was determined as 1.4 eq.
Take `Cc1cc(/C=C/c2ccc(C(=O)Oc3ccccc3[N+](=O)[O-])cc2)cc(C)c1O` [Compound 6]: the “reaction with K15A-TTR” value at K15A-TTR [2] is listed as “more non-chemoselective conjugation”.
Turning to `Cc1cc(/C=C/c2ccc(C(=O)Oc3ccc(F)cc3)cc2)cc(C)c1O` [Compound 7], the “conjugation yield with WT-TTR” value at recombinant WT-TTR (WT-TTR […], compound 7.2 μM, 18 h, 25 °C) was “lower modification yield”.
Take `Cc1cc(/C=C/c2cccc(C(=O)O)c2)cc(C)c1O` [Compound 8]: at K15A-TTR [4], the “stabilization of K15A-TTR against fibril formation” value is reported as “additional stabilization of K15A-TTR was observed”.
Take `Cc1cc(/C=C/c2ccccc2)cc(C)c1O` [Compound 9]: the “stabilization of K15A-TTR against fibril formation” value at K15A-TTR [4] is given as “additional stabilization of K15A-TTR was observed”.
In the case of `Oc1ccc(/C=C/c2cc(O)cc(O)c2)cc1` [resveratrol], the “prevention of amyloid-formation-associated cytotoxicity” value in data set [5] is on record as “known to prevent amyloid-formation-associated cytotoxicity”.
